Reference: publication PMC3277802 (Journal of Controlled Release, 2011)
One block for each substance: values may come before it.

Assays:
human liver cathepsin B [1] = target: T1, human liver cathepsin B (Homo sapiens, UniProt P07858); experiment: Polyplex destabilization by DLS under cathepsin B treatment; type: in vitro ADME; conditions: 4 N:P, 5.33 μg/mL DNA, pH 5, 37 °C
Outline: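 Polyplexes were formed at 4 N:P: pCMV-Luc2 plasmid (0.1 mg/mL in ddH2O) was mixed with an equal volume of polymer for 10 min at room temperature. These were added to pre-activated cathepsin B (1.28 μg/mL final, pH 5 acetate) at 5.33 μg/mL DNA final. The sample sat in a capped cuvette pre-equilibrated at 37 °C. DLS particle size was read every 15 min for 8 hrs.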

NIH/3T3 cells = experiment: Cytotoxicity by MTS assay, NIH/3T3; type: cell-based; conditions: free polymer, 4 hrs exposure, MTS at 48 hrs; four-parameter fit
Outline: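 Polymers at a range of concentrations were made up in ddH2O and diluted 10-fold into reduced-serum MEM. NIH/3T3 cells were rinsed once with PBS and exposed for 4 hrs. At 48 hrs MTS reagent was added, followed by 3 hrs of incubation and absorbance reading at 490 nm. IC50 was expressed in amine equivalents and obtained by a four-parameter variable-slope nonlinear fit.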

human liver cathepsin B [2] = target: T1, human liver cathepsin B; experiment: Cathepsin B-mediated polymer degradation; type: in vitro ADME; conditions: for Cathepsin B degradation of polymer (in words): 44 μg/mL polymer, 1.28 μg/mL cathepsin B, acetate pH 5, 37 °C, SEC; for Degradation Type: Table 1 summary of peptidase susceptibility of copolymer
Outline: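 HPMA-oligolysine copolymers were made by RAFT polymerization. Cathepsin B was pre-activated with DTT/EDTA at 37 °C for 15 min, then used in pH 5 acetate/EDTA buffer at 1.28 μg/mL final. Polymer was 44 μg/mL final, at 37 °C. Aliquots taken over time were stopped with E-64. Relative differential refractive index profiles from SEC were compared, with supporting MALDI-TOF MS.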

human liver cathepsin B [3] = target: T1, human liver cathepsin B; type: in vitro ADME; conditions: 4 N:P, 5.33 μg/mL DNA, cathepsin B pH 5, 37 °C; normalized to plasmid-only
Outline: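 Plasmid was pre-labelled with YOYO-1 (dye:base pair 1:50, 1 hr, room temperature) and complexed with polymer at 4 N:P. Polyplexes were incubated with pre-activated cathepsin B (pH 5 acetate, 37 °C) at 5.33 μg/mL DNA final. Timed aliquots were stopped with E-64 and diluted in ddH2O. Fluorescence was read at ex 491/em 509 nm and normalized to uncomplexed plasmid signal.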

Substance: HPMA-co-MaAhx(D)FKFLAhx(D)K10 [pH(D)Cath(D)K10]
Polyplex particle size over 8 hrs cathepsin B treatment (human liver cathepsin B [1]; DLS every 15 min): ~ 150 nm | IC50 (μg/mL), NIH/3T3 (NIH/3T3 cells): 30.3 µg/mL | Cathepsin B degradation of polymer (in words) (human liver cathepsin B [2]): no degradation | Degradation Type (human liver cathepsin B [2]): None

Substance: HPMA-co-MaAhxFKFLAhx(D)K10 [pHCath(D)K10]
Polyplex particle size over 8 hrs cathepsin B treatment (human liver cathepsin B [1]; DLS every 15 min): ~ 600 nm | IC50 (μg/mL), NIH/3T3 (NIH/3T3 cells): 28.7 µg/mL

YOYO-1 fluorescence relative to free plasmid by 8 hrs of cathepsin B exposure (human liver cathepsin B [3]): 70%
Substance: HPMA-co-MaAhxFKFLAhxK10 [pHCathK10]
Polyplex particle size at start of cathepsin B treatment (human liver cathepsin B [1]; DLS): ~ 150 nm | Polyplex particle size after 4 hrs cathepsin B treatment (plateau) (human liver cathepsin B [1]; DLS every 15 min): about 500 nm | IC50 (μg/mL), NIH/3T3 (NIH/3T3 cells): 29.7 µg/mL | Degradation Type (human liver cathepsin B [2]): Endo/exopeptidase

Substance: HPMA-co-MaAhxK10 [reference compound]
Cathepsin B degradation of polymer (in words) (human liver cathepsin B [2]): observed MW shift over 4hrs is comparable to 10 min with pHCathK10
